pIC50: −log10 of the molar value.
Columns and labels:
Eimeria tenella [1] = experiment: Anticococcidal activity against Eimeria tenella in Chick assessed as reduction in oocyte at 12.5 ppm relative to control; type: functional; design: scale not given: the % may be the effect or the level left
In short: (§1)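 Expanded Mini-Assay Coccidiosis (ExMAC) in chickens infected with E. tenella, E. acervulina, E. mitis and E. maxima. Compound given in the feed at the stated ppm. Efficacy for each species is scored 0 to 4 from the percent oocyst reduction relative to an untreated control. Where a compound was tested more than once, all values are reported.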

Eimeria acervulina [2] = experiment: Anticococcidal activity against Eimeria acervulina in Chick assessed as reduction in oocyte at 12.5 ppm relative to control; type: functional; design: scale not given: the % may be the effect or the level left; in short: as §1
Eimeria maxima [3] = experiment: Anticococcidal activity against Eimeria maxima in Chick assessed as reduction in oocyte at 12.5 ppm relative to control; type: functional; design: scale not given: the % may be the effect or the level left; in short: as §1
Eimeria mitis [4] = experiment: Anticococcidal activity against Eimeria mitis in Chick assessed as reduction in oocyte at 12.5 ppm relative to control; type: functional; design: scale not given: the % may be the effect or the level left; in short: as §1
[5] = molecular target: cGMP-dependent protein kinase (Eimeria tenella, UniProt Q8MMZ8); experiment: Inhibition of Eimeria tenella cGMP-dependent protein kinase by Ten_K assay
In short: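 Ten_K (Tenella Kinase) assay measuring inhibition of E. tenella PKG enzyme activity. Result expressed as the concentration giving 50% inhibition (IC50, nM). Where a compound was tested more than once, all values are reported.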

Eimeria tenella [6] = experiment: Anticococcidal activity against Eimeria tenella in Chick assessed as reduction in oocyte at 6.25 ppm relative to control; type: functional; design: scale not given: the % may be the effect or the level left; in short: as §1
Eimeria acervulina [7] = experiment: Anticococcidal activity against Eimeria acervulina in Chick assessed as reduction in oocyte at 6.25 ppm relative to control; type: functional; design: scale not given: the % may be the effect or the level left; in short: as §1
Eimeria maxima [8] = experiment: Anticococcidal activity against Eimeria maxima in Chick assessed as reduction in oocyte at 6.25 ppm relative to control; type: functional; design: scale not given: the % may be the effect or the level left; in short: as §1
Eimeria mitis [9] = experiment: Anticococcidal activity against Eimeria mitis in Chick assessed as reduction in oocyte at 6.25 ppm relative to control; type: functional; design: scale not given: the % may be the effect or the level left; in short: as §1
Eimeria tenella [10] = experiment: Anticococcidal activity against Eimeria tenella in Chick assessed as reduction in oocyte at 25 ppm relative to control; type: functional; design: scale not given: the % may be the effect or the level left; in short: as §1
Eimeria acervulina [11] = experiment: Anticococcidal activity against Eimeria acervulina in Chick assessed as reduction in oocyte at 25 ppm relative to control; type: functional; design: scale not given: the % may be the effect or the level left; in short: as §1
Eimeria mitis [12] = experiment: Anticococcidal activity against Eimeria mitis in Chick assessed as reduction in oocyte at 25 ppm relative to control; type: functional; design: scale not given: the % may be the effect or the level left; in short: as §1
Eimeria maxima [13] = experiment: Anticococcidal activity against Eimeria maxima in Chick assessed as reduction in oocyte at 25 ppm relative to control; type: functional; design: scale not given: the % may be the effect or the level left; in short: as §1

Sequence of cGMP-dependent protein kinase (Q8MMZ8 whole entry): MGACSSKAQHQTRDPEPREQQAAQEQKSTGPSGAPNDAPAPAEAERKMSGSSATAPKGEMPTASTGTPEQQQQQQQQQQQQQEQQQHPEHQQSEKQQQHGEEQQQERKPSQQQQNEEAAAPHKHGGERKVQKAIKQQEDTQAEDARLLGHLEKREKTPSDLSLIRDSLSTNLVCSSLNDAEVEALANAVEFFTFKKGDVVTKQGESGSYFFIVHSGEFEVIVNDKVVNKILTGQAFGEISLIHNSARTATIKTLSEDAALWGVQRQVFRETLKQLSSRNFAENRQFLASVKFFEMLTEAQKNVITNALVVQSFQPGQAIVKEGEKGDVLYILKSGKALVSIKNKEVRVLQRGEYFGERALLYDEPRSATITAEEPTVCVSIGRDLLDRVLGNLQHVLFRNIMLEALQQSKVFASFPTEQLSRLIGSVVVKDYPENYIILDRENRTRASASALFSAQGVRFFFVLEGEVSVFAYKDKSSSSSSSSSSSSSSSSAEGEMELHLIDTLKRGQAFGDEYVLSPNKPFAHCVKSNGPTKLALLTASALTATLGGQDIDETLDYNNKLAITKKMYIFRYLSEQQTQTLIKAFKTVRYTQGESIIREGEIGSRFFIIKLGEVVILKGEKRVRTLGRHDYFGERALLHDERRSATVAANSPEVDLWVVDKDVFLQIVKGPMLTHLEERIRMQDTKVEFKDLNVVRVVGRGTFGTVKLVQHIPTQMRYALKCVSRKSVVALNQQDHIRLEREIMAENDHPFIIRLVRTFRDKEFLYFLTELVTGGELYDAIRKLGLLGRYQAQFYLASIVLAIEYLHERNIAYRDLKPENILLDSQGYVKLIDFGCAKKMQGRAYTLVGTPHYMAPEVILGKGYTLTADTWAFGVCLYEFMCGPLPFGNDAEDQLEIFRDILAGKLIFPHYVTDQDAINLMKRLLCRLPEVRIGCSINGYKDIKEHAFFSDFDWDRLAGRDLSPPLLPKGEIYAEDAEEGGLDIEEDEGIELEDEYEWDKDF

| SMILES | Activity (Eimeria tenella [1]) | Activity (Eimeria acervulina [2]) | Activity (Eimeria maxima [3]) | Activity (Eimeria mitis [4]) | pIC50 [5] | Activity (Eimeria tenella [6]) | Activity (Eimeria acervulina [7]) | Activity (Eimeria maxima [8]) | Activity (Eimeria mitis [9]) | Activity (Eimeria tenella [10]) | Activity (Eimeria acervulina [11]) | Activity (Eimeria mitis [12]) | Activity (Eimeria maxima [13]) |
| --- | --- | --- | --- | --- | --- | --- | --- | --- | --- | --- | --- | --- | --- |
| CCCNc1nccc(-c2c(-c3ccc(F)cc3)nc3cc(CN(C)C)ccn23)n1 | 80% | 80% | 80% | 80% |  |  |  |  |  |  |  |  |  |
| CCCC(=O)Nc1nccc(-c2c(-c3ccc(F)cc3)nc3cc(CN(C)C)ccn23)n1 | 80% | 80% | 80% | 80% | 9.20 | <50% | <50% | 80% | <50% |  |  |  |  |
| Cc1ccccc1CNc1nccc(-c2c(-c3ccc(F)cc3)nc3cc(CN(C)C)ccn23)n1 |  |  |  |  | 10.10 |  |  |  |  | <50% | <50% | <50% | 50% |
| CN(C)Cc1ccn2c(-c3ccnc(NCc4cc(F)ccc4F)n3)c(-c3ccc(F)cc3)nc2c1 |  |  |  |  | 10.59 |  |  |  |  | <50% | <50% | <50% | 80% |
| CN(C)Cc1ccn2c(-c3ccnc(N)n3)c(-c3ccc(F)cc3F)nc2c1 | 100% | 100% |  | 80% | 10.00 | 80% | 100% |  | 50% | 80% | 100% | 80% |  |
| CN(C)Cc1ccn2c(-c3ccnc(NCc4ccc(F)cc4)n3)c(-c3ccc(F)cc3)nc2c1 | <50% | <50% | <50% | <50% | 10.18 |  |  |  |  | 80% | 80% | 80% | 80% |
| CCC(=O)Nc1nccc(-c2c(-c3ccc(F)cc3)nc3cc(CN(C)C)ccn23)n1 | 80% | <50% | 80% | <50% | 9.52 | <50% | <50% |  | <50% | 80% | 80% | 80% | 80% |
| CN(C)Cc1ccn2c(-c3ccnc(NCc4cc(F)cc(F)c4)n3)c(-c3ccc(F)cc3)nc2c1 | <50% | <50% | <50% | <50% | 9.96 |  |  |  |  | 80% | 80% | <50% | 80% |
| CN(C)Cc1ccn2c(-c3nc(N)ncc3C#N)c(-c3ccc(F)cc3)nc2c1 |  |  |  |  | 8.80 |  |  |  |  | <50% | <50% | <50% | <50% |
| CN(C)Cc1ccn2c(-c3ccnc(NCc4cccc(Cl)c4)n3)c(-c3ccc(F)cc3)nc2c1 |  |  |  |  | 9.74 |  |  |  |  | <50% | <50% | <50% | 80% |
| CCCCC(=O)Nc1nccc(-c2c(-c3ccc(F)cc3)nc3cc(CN(C)C)ccn23)n1 | 50% | 50% | 80% |  | 9.60 | < 50% | 80% | 80% | <50% | 80% | 80% | 80% | 80% |
| CN(C)Cc1ccn2c(-c3ccnc(NS(=O)(=O)c4ccccc4)n3)c(-c3ccc(F)cc3)nc2c1 |  |  |  |  | 9.60 |  |  |  |  | <50% | <50% | <50% | <50% |
| CN(C)Cc1ccn2c(-c3ccnc(NCc4ccc(Cl)cc4)n3)c(-c3ccc(F)cc3)nc2c1 |  |  |  |  | 9.62 |  |  |  |  | <50% | <50% | <50% | <50% |
| CCNc1nccc(-c2c(-c3ccc(F)cc3)nc3cc(CN(C)C)ccn23)n1 | 80% | 80% | 80% | <50% | 9.64 | <50% |  | 80% | <50% | 80% | 80% | 80% | 80% |
| COC(=O)Nc1nccc(-c2c(-c3ccc(F)cc3)nc3cc(CN(C)C)ccn23)n1 | 80% | 80% | 80% | <50% | 9.35 |  |  |  |  | 80% | 80% | <50% | 80% |
| CN(C)Cc1ccn2c(-c3ccnc(NCc4cccc(F)c4F)n3)c(-c3ccc(F)cc3)nc2c1 |  |  |  |  | 9.92 |  |  |  |  | <50% | <50% | <50% | <50% |

| SMILES | Activity (Eimeria tenella [1]) | Activity (Eimeria acervulina [2]) | Activity (Eimeria maxima [3]) | Activity (Eimeria mitis [4]) | pIC50 [5] | Activity (Eimeria tenella [6]) | Activity (Eimeria acervulina [7]) | Activity (Eimeria maxima [8]) | Activity (Eimeria mitis [9]) | Activity (Eimeria tenella [10]) | Activity (Eimeria acervulina [11]) | Activity (Eimeria mitis [12]) | Activity (Eimeria maxima [13]) |
| --- | --- | --- | --- | --- | --- | --- | --- | --- | --- | --- | --- | --- | --- |
| COCCCNc1nccc(-c2c(-c3ccc(F)cc3)nc3cc(CN(C)C)ccn23)n1 |  |  |  |  | 9.60 |  |  |  |  | 80% | 80% | <50% | 50% |
| Cc1cccc(CNc2nccc(-c3c(-c4ccc(F)cc4)nc4cc(CN(C)C)ccn34)n2)c1 |  |  |  |  | 10.08 |  |  |  |  | 80% | <50% | <50% | <50% |
| CN(C)Cc1ccn2c(-c3ccnc(NCc4ccccc4Cl)n3)c(-c3ccc(F)cc3)nc2c1 |  |  |  |  | 10.25 |  |  |  |  | 50% | <50% | <50% | 80% |
| CN(C)Cc1ccn2c(-c3ccnc(NC(=O)NC(C)(C)C)n3)c(-c3ccc(F)cc3)nc2c1 | 80% | 80% | 80% | 80% | 8.36 |  |  |  |  |  |  |  |  |
| Cc1ccc(CNc2nccc(-c3c(-c4ccc(F)cc4)nc4cc(CN(C)C)ccn34)n2)cc1 |  |  |  |  | 9.92 |  |  |  |  | <50% | 50% | <50% | 80% |
| CN(C)Cc1ccn2c(-c3ccnc(NCc4ccc(F)cc4F)n3)c(-c3ccc(F)cc3)nc2c1 |  |  |  |  | 9.82 |  |  |  |  | <50% | <50% | <50% | 80% |
| CCCCCCNc1nccc(-c2c(-c3ccc(F)cc3)nc3cc(CN(C)C)ccn23)n1 |  |  |  |  | 9.89 |  |  |  |  | 80% | <50% | <50% | <50% |
| Cc1cc(-c2nc3cc(CN(C)C)ccn3c2-c2ccnc(N)n2)ccc1F | 80% | 80% |  | 80% | 9.64 | 80% | 80% |  | 80% | 80% | 80% | 80% |  |
| CCCCCNc1nccc(-c2c(-c3ccc(F)cc3)nc3cc(CN(C)C)ccn23)n1 |  |  |  |  | 10.00 |  |  |  |  | <50% | 80% | 50% | 80% |
| CN(C)Cc1ccn2c(-c3ccnc(NC(=O)C4CCCC4)n3)c(-c3ccc(F)cc3)nc2c1 | 80% | <50% |  | 80% | 9.68 | < 50% | <50% |  | <50% | 80% | 80% | 80% |  |
| CN(C)Cc1ccn2c(-c3ccnc(Nc4ccccn4)n3)c(-c3ccc(F)cc3)nc2c1 | 80% | <50% | 50% | 80% | 9.40 |  |  |  |  | 80% | <50% | 80% | 80% |
| CN(C)Cc1ccn2c(-c3ccnc(N)n3)c(-c3ccc(F)c(Br)c3)nc2c1 |  |  |  |  | 9.80 |  |  |  |  | 80% | 80% | <50% | 80% |
| CN(C)Cc1ccn2c(-c3ccnc(N)n3)c(-c3ccc(Cl)cc3)nc2c1 | <50% | <50% |  | <50% | 9.39 |  |  |  |  | 80% | 50% | 50% |  |
| CN(C)Cc1ccn2c(-c3ccnc(NCc4ccccc4F)n3)c(-c3ccc(F)cc3)nc2c1 |  |  |  |  | 10.06 |  |  |  |  | 80% | <50% | 80% | 80% |
| CN(C)Cc1ccn2c(-c3nc(N)ncc3Br)c(-c3ccc(F)cc3)nc2c1 |  |  |  |  | 8.24 |  |  |  |  | 50% | <50% | <50% | 50% |
| CN(C)Cc1ccn2c(-c3ccnc(NCc4ccc(F)c(F)c4)n3)c(-c3ccc(F)cc3)nc2c1 |  |  |  |  | 10.22 |  |  |  |  | <50% | <50% | <50% | <50% |

From ChEMBL document CHEMBL1139934, “Synthesis and biological activity of imidazopyridine anticoccidial agents: part I” (Eur J Med Chem, 2007)
